Tests used:
[1] = Inhibition of apamin-sensitive SK channel
[2] = Inhibition of apamin-sensitive SK channel at 10 uM
[3] = biological target: Histamine H3 receptor (Homo sapiens) (UniProt Q9Y5N1); assay: Inhibition of histamine H3 receptor at 10 uM
[4] = Inhibition of L-type calcium channel at 10 uM
[5] = biological target: Small conductance calcium-activated potassium channel protein 1 (Homo sapiens, UniProt Q92952); assay: Inhibition of SK1 expressed in CHO FlipIn cells by whole cell patch-clamp assay; format: cell-based
Small conductance calcium-activated potassium channel protein 1, sequence (Q92952 whole entry): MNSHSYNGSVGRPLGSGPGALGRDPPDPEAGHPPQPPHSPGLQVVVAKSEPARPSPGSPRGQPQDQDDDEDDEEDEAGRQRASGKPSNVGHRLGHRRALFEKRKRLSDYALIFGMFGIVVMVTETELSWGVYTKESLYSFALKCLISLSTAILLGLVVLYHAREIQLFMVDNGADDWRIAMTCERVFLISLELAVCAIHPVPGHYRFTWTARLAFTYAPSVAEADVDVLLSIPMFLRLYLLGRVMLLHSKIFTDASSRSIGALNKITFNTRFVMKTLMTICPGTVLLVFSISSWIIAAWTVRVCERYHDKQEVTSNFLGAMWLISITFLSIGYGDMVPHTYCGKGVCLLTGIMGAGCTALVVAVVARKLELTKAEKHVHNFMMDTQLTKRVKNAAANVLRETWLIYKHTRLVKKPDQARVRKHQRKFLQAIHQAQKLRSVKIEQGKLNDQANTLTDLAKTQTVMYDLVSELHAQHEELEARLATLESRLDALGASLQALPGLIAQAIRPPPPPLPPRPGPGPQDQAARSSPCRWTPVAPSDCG
Method in brief: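 Whole-cell patch clamp on CHO FlipIn cells stably transfected with SK1, grown in Ham's F-12 with 10% calf serum, streptomycin/penicillin and hygromycin-B. Pipette solution (mM): KCl 130, EGTA 10, CaCl2 8.751, MgCl2 1.08, Hepes 10 ([…]), pH 7.2. K+ currents at −50 mV; percent inhibition at increasing concentrations, normalised to full block by 100 µM N-methyl-laudanosine.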

[6] = biological target: Small conductance calcium-activated potassium channel protein 3 (Homo sapiens, UniProt Q9UGI6); assay: Inhibition of SK3 expressed in CHO FlipIn cells by whole cell patch-clamp assay; format: cell-based
Small conductance calcium-activated potassium channel protein 3, sequence (Q9UGI6 whole entry): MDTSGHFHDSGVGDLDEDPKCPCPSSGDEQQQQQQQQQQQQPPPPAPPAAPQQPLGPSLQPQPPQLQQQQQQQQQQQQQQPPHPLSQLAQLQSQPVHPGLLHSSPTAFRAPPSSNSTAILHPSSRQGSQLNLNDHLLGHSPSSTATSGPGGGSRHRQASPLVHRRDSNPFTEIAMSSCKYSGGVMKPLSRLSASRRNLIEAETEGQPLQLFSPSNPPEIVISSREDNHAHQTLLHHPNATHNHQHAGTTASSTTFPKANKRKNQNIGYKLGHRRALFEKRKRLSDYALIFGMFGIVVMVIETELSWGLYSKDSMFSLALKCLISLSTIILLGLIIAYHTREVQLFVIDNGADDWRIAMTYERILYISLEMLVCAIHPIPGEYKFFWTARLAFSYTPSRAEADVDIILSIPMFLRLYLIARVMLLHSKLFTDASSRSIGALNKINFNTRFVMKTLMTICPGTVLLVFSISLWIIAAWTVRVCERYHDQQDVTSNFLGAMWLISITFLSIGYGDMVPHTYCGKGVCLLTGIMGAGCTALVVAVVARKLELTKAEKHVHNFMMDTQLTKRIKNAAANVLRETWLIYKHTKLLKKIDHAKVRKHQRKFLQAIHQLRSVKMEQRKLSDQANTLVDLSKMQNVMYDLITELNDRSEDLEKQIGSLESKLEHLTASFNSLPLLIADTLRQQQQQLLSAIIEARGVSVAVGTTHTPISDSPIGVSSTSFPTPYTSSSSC

[7] = biological target: T1, 5-hydroxytryptamine receptor 1A (Homo sapiens) (UniProt P08908); assay: Inhibition of 5HT1A receptor at 10 uM
T1 sequence (whole entry): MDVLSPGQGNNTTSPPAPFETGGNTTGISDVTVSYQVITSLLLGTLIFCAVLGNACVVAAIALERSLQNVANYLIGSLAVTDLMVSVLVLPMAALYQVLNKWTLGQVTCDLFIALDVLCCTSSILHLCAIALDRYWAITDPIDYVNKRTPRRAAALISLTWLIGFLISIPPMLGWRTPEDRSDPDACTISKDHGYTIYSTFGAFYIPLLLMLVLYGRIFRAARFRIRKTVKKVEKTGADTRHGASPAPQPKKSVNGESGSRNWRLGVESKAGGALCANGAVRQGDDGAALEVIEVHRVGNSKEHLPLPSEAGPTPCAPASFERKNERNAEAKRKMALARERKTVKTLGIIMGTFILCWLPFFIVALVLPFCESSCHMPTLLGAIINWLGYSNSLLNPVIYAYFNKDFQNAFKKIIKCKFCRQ

[8] = biological target: Small conductance calcium-activated potassium channel protein 2 (Homo sapiens, UniProt Q9H2S1); assay: Inhibition of SK2 expressed in CHO FlipIn cells by whole cell patch-clamp assay; format: cell-based
Small conductance calcium-activated potassium channel protein 2, sequence (Q9H2S1 whole entry): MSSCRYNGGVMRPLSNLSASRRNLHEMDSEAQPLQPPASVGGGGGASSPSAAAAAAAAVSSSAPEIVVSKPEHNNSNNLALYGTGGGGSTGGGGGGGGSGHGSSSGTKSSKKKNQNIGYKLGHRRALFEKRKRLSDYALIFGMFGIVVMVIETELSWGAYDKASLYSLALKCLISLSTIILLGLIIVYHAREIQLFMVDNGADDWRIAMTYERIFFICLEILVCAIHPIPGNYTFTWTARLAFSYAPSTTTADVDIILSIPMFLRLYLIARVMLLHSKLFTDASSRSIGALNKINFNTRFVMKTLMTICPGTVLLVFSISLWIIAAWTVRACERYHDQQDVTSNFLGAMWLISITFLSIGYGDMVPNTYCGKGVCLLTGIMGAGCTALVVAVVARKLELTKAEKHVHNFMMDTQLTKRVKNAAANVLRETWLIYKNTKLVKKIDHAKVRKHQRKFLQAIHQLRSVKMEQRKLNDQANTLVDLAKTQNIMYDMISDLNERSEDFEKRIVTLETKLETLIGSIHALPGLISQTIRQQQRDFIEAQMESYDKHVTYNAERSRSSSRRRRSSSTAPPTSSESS

[9] = biological target: D(2) dopamine receptor (Homo sapiens) (UniProt P14416); assay: Inhibition of dopamine D2 receptor at 10 uM
D(2) dopamine receptor (Homo sapiens), sequence (P14416 whole entry): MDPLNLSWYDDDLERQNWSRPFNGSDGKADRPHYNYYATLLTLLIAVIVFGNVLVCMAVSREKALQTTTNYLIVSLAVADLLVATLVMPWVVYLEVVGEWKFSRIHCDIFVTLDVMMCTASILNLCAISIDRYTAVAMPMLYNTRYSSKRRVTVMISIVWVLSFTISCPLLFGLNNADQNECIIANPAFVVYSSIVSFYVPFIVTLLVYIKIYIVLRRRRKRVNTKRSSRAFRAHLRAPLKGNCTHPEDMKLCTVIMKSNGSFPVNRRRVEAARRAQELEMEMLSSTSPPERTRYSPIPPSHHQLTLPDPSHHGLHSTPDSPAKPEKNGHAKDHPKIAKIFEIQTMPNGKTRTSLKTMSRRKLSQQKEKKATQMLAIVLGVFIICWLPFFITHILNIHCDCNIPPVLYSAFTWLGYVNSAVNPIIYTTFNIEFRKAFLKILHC

[10] = Dissociation constant, pKa at pH 1.8 to 2.0; format: physicochemical
Method in brief: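 pKa by potentiometric titration on a Sirius PCA200 analyser; at least three aqueous solutions titrated; sample acidified to pH 1.8–2.0 with 0.5 M aqueous HCl, then titrated with 0.5 M aqueous KOH to pH 12.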

[11] = Lipophilicity, log P of the compound; format: physicochemical; details: octanol/water
Method in brief: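 logP by potentiometric titration on a Sirius PCA200 analyser; at least three titrations at different phase volume ratios, mean logP reported; sample acidified to pH 1.8–2.0 with 0.5 M HCl, titrated with 0.5 M KOH to pH 12.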

[12] = Inhibition of sigma 2 receptor at 10 uM

Histamine H3 receptor (Homo sapiens), sequence (Q9Y5N1 whole entry): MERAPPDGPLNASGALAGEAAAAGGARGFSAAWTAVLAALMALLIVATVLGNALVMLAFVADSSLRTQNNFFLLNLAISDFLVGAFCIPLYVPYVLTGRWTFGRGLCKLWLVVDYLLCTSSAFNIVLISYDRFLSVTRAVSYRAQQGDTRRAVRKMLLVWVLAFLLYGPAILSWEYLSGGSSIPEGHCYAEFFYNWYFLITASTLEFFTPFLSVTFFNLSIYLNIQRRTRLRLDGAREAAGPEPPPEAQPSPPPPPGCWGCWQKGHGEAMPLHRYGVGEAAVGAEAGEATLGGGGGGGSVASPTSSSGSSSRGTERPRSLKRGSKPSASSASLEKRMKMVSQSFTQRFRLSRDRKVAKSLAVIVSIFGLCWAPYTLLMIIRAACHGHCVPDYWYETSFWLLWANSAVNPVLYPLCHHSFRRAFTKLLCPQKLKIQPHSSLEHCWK

With COc1ccc(CC2c3cc(OC)c(OC)cc3CCN2C)cc1OC (configuration not stated) [LAUDANOSINE] the Ki [1] was 30000 nM.

COc1cc2c(cc1OC)[C@@H](CCC[C@H]1c3cc(OC)c(OC)cc3CCN1C)N(C)CC2 showed a Ki [1] of 1420 nM.

With COc1ccc(C[C@H]2c3cc(OC)c(OC)cc3CC[N+]2(C)C)cc1OC [LAUDANOSINE METHIODIDE] the Ki [1] was 1600 nM.

Cc1cc(N)c2ccccc2[n+]1CCCCCCCCCC[n+]1c(C)cc(N)c2ccccc21 [DEQUALINIUM CHLORIDE] gave a Ki [1] of 221 nM.

In the case of COc1cc2c(cc1OC)[C@@H](CCC[C@@H]1c3cc(OC)c(OC)cc3CCN1C)N(C)CC2, the Ki [1] is reported as 1880 nM.

COc1cc2c(cc1OC)[C@H](CCC[C@H]1c3cc(OC)c(OC)cc3CCN1C)N(C)CC2 gave an inhibition [2] of 61%, an inhibition [3] of 37% and an inhibition [4] of 36%. It also gave an IC50 [5] of 3800 nM, an IC50 [6] of 3000 nM and an inhibition [7] of 39%. The IC50 [8] was 2600 nM, the inhibition [9] was 31% and the pKa [10] was 8.1. For the same compound, the logP [11] was 2.9, the Ki [1] was 293 nM and the inhibition [12] was 39%.

Reference: ChEMBL document CHEMBL1145645, “Bis-tetrahydroisoquinoline derivatives: AG525E1, a new step in the search for non-quaternary non-peptidic small conductance Ca(2+)-activated K(+) channel blockers” (Bioorg Med Chem Lett, 2008)
